Data reported in ChEMBL document CHEMBL1124079, “Methotrexate analogues. 31. Meta and ortho isomers of aminopterin, compounds with a double bond in the side chain, and a novel analogue modified at the alpha-carbon: chemical and in vitro biological studies” (J Med Chem, 1988).

Tests used:
L1210 [1] = test: Inhibitory activity against L1210 cells; format: functional, cell-based; conditions: Mus musculus
Dihydrofolate reductase [2] = biological target: T1, Dihydrofolate reductase (Mus musculus, UniProt P00375); test: Inhibitory activity against dihydrofolate reductase(DHFR)
T1 sequence (P00375 whole entry): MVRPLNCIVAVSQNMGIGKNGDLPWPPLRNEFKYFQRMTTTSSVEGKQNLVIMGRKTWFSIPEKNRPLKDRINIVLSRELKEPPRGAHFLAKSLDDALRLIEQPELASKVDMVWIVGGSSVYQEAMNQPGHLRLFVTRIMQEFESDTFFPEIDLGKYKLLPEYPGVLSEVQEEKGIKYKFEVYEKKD
Procedure, shortened: (§1)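 DHFR purified from L1210 murine leukemia cells by affinity chromatography on MTX-Sepharose, then used as the enzyme source for inhibitor titration; IC50 read from the enzyme-activity titration curve.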

L1210 ( R81) [3] = test: Inhibitory activity against L1210/R81 cells; format: functional, cell-based; conditions: Mus musculus
L1210 [4] = test: Inhibitory activity against cultured L1210 cells; conditions: Mus musculus
L1210 ( R81) [5] = test: Inhibition of the growth of the MTX-resistant L1210/R81 cell line; format: functional, cell-based; conditions: Mus musculus
L1210 [6] = test: Growth inhibitory activity against cultured L1210 cells; format: functional, cell-based; conditions: Mus musculus
[7] = biological target: T2, Dihydrofolate reductase (Mus musculus) (UniProt P00375); test: Inhibitory activity against dihydrofolate reductase(DHFR) isolated from L1210 murine leukemia cells at 50 uM; format: cell-free
T2 sequence (whole entry): T1 sequence (P00375 whole entry)

L1210 [8] = test: Inhibitory activity against growth of mouse L1210 leukemia cells; format: functional, cell-based
Dihydrofolate reductase [9] = biological target: T1, Dihydrofolate reductase; test: Inhibitory activity against dihydrofolate reductase(DHFR) isolated from L1210 murine leukemia cells; format: cell-free; procedure, shortened: as §1

CN(Cc1cnc2nc(N)nc(N)c2n1)c1ccc(C(=O)N(CCC(=O)O)CC(=O)O)cc1
IC50 (L1210 [1]): 12 µM | IC50 (Dihydrofolate reductase [2]): 0.038 µM | IC50 (L1210 ( R81) [3]): 180 µM

CN(Cc1cnc2nc(N)nc(N)c2n1)c1ccc(C(=O)N[C@@H](CCC(=O)O)C(=O)O)cc1 [METHOTREXATE]
IC50 (L1210 [4]): 5 nM

CN(Cc1cnc2nc(N)nc(N)c2n1)c1ccc(C(=O)NC(C/C=C/C(=O)O)C(=O)O)cc1 (centres undefined)
IC50 (L1210 ( R81) [5]): > 300 µM | IC50 (L1210 [6]): 350 nM | IC50 (Dihydrofolate reductase [2]): 32 µM

Nc1nc(N)c2nc(CNc3ccccc3C(=O)NC(CCC(=O)O)C(=O)O)cnc2n1 (centres undefined)
inhibition [7]: 20% | IC50 (L1210 [8]): 64 µM

Nc1nc(N)c2nc(CNc3ccc(C(=O)N[C@@H](CCC(=O)O)C(=O)O)cc3)cnc2n1 [AMINOPTERIN]
IC50 (Dihydrofolate reductase [9]): 0.002 µM

Nc1nc(N)c2nc(CNc3ccc(C(=O)NC(C/C=C/C(=O)O)C(=O)O)cc3)cnc2n1 (centres undefined)
IC50 (L1210 [6]): 31 nM | IC50 (Dihydrofolate reductase [2]): 46 µM

Nc1nc(N)c2nc(CNc3cccc(C(=O)NC(CCC(=O)O)C(=O)O)c3)cnc2n1 (centres undefined)
IC50 (Dihydrofolate reductase [9]): 200 µM | IC50 (L1210 [8]): 1.5 µM
